# Bioassay records: PubChem BioAssay, several laboratories
# Hits are enriched below; roughly 1.9% of the tested compounds scored in any of these assays.
# H9c2 TAG inh – inhibitors of triacylglycerol accumulation, primary screen, cell-based, uHTS, fluorescence, H9c2; H9c2 cells, Nile Red lipid (TAG) fluorescence; cells loaded with 200 µM oleic acid; inhibition, % at 12.5 µM; 0.66% of 230,000 active;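 active = pattern-corrected inhibition of lipid staining of at least 50% with the nuclear-stain viability signal not falling by more than 50%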;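 note: 0% = DMSO wells and 100% = triacsin C control wells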
# aSyn 5UTR inh – MLPCN primary screen, SNCA 5' untranslated region | 0.82% of 300,000 active | alpha-synuclein 5'UTR reporter, inhibitor activity | inhibition, % (tested at 7.5 µM); in the data active = inhibition above about 60%; inconclusive = no clear call, values can overlap the other calls;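 note: H4 neuroglioblastoma cells stably carrying SNCA 5'UTR luciferase fusion; 0% = DMSO wells and 100% = positive control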
# 697 NFkB inh – inhibitors of PMA/ionomycin-induced NF-kB reporter, 697 cells, primary screen, B-cell NF-kB inhibitor project, cell-based, luminescence, uHTS | 697 B-cell NF-kB luciferase reporter, 16 h | inhibition, % at 4 µM | 0.33% of 330,000 active; in the data active = inhibition above about 35%
# Jurkat NFkB inh – inhibitors of induced NF-kB luciferase reporter, primary screen, TCR NF-kB activation inhibitor project, cell-based, luminescence, uHTS. 0.53% of 330,000 active. inhibition, % at 4 µM. AID 435003, 2010. Jurkat, PMA/ionomycin-induced NF-kB luciferase reporter; in the data active = inhibition above about 50%
# APP 5UTR inh – inhibitors of APP translation via 5'UTR reporter, primary screen, APP 5'UTR luciferase, SH-SY5Y cells; inhibition, % at 2 µM; SH-SY5Y APP 5'UTR-luciferase reporter, luminescence; AID 1285, 2008; 0.82% of 190,000 active;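 active = inhibition above a set limit, derived from the sample mean plus 3 SD, cut at about 45% in these data; inconclusive = one replicate passes the limit while the other fails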
# Lipid droplet – inhibitors of hepatocyte lipid droplet formation, primary screen, imaging, high-throughput imaging, BODIPY stain; AML12 mouse hepatocytes, oleate lipid droplets; inhibition, % at 6.5 µM; 0.4% of 240,000 active;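 active = lipid droplet intensity inhibited by at least 50%, with more than 500 cells counted; inconclusive = wells with under 300 cells, treated as cytotoxic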
#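 Assay system: AML12 mouse liver cells | Compound: 6.5 µM single-point dosing | Schedule: Overnight exposure | Technique: Fluorescence imaging, 20x objective, two fields per well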
# 697 NFkB conf – PMA/ionomycin-induced NF-kB reporter inhibitors, 697 retest, confirmation, B-cell NF-kB inhibitor project, cell-based, luminescence, single concentration; shares compounds with 697 NFkB inh; 697 B-cell NF-kB luciferase, 16 h; inhibition, % at 4 µM; 35% of 2,000 active; in the data active = inhibition mostly above about 28%, no sharp cut-off; inactive = mostly below about 22%
# An asterisk follows results filed as active; i = inactive; ? = inconclusive; · = not tested or not shown.
SMILES,H9c2 TAG inh,aSyn 5UTR inh,697 NFkB inh,Jurkat NFkB inh,APP 5UTR inh,Lipid droplet,697 NFkB conf
CCOC(=O)CCCCCC(=O)Nc1ccc2c(c1)C(=O)N([C@@H](C)CO)C[C@@H](C)[C@H](CN(C)C(=O)Nc1ccccc1)OCCCC[C@H](C)O2,-11,·,·,·,·,·,·
Cc1ccc(C(=O)O/N=C(\N)c2ccccc2)c(Cl)c1,2,85*,-343,-50,·,-20,-354
N=C1C(c2nc3ccccc3s2)=C(O)CN1C1CCCCC1,·,-48,-271,-124,-42,0,-88
Oc1c(C(Nc2cccc(C(F)(F)F)c2)c2cccnc2)ccc2cccnc12 (stereo unspecified),·,-27,-34,-7,3,9,·
CN1C(=O)CC(c2ccco2)Sc2ccccc21 (stereo unspecified),·,-22,39*,-2,11,·,29*
CC1(C)Oc2ccc3ccc(=O)oc3c2/C(=C/Nc2cccc(O)c2)C1=O,·,8,-1,0,19,-3,·
CC[n+]1c(/C=C/c2ccc(OC(C)=O)c(OC)c2)ccc2ccccc21,·,-72,-32,-84,·,-6,·
O=C(Nc1nc2c(s1)CCCC2)c1cccs1,-9,·,-252,-134,-198,17,-264
COc1ccc(/C=C2\SC(=S)N(CCC(=O)Nc3ccc(C(=O)O)cc3)C2=O)cc1,·,-5,44*,-19,·,-3,60*
CCO/N=C/c1ccc(OC)c(Oc2nc(OC)cc(OC)n2)c1,-2,10,-7,1,-36,-12,·
Cc1cccc(C(=O)N[C@H](C(=O)Nc2cc(S(=O)(=O)N3CCCCC3)ccc2C)C(C)C)c1,-12,2,-4,8,-1,-1,·
Cc1cccc(-c2nc(CSc3nc4c(c(=O)[nH]3)CCC4)c(C)o2)c1,3,8,39*,24,-11,0,21
COc1cc(OC)cc(-c2c(C#Cc3ccsc3)c3cc(-c4ccc5c(c4)OCO5)ccc3n2C)c1,1,·,7,-3,·,·,·
Cc1ccc(NC(=O)O/N=C/c2c(C)nn(C(C)(C)C)c2C)cc1Cl,-13,77*,63*,14,·,7,78*
CCc1ccc(/C=C2/SC(=S)N(CCC(=O)Nc3cccc(C(=O)O)c3)C2=O)cc1,14,0,50*,-9,·,-1,59*
Cc1ccc(-c2nc3nc4ccccc4nc3n2Cc2ccco2)cc1,8,-125,-257,-48,-181,-2,-250
COc1ccc2ccc(OC)c(/C=N/NC(=O)c3cc4ccccc4o3)c2c1,5,·,·,·,·,·,·
COc1cc(CNC(=O)c2cc3ccccc3oc2=O)cc(OC)c1OC,2,-14,-19,-5,·,·,·
CCOC(=O)c1c(-c2ccc(C)cc2)csc1NC(=S)NC(=O)c1ccccc1,-97,10,-486,3,-8,-29,0
O=C(CCCc1ccccc1)c1ccc2c(c1)OCCO2,·,86*,-270,42,-42,-4,-210
Cc1cc(N2CCC(C)CC2)n2nc(C)c(-c3ccccc3)c2n1,-10,-10,-31,-21,4,·,·
Cc1cc(-c2nc3ccccc3s2)ccc1N,11,·,·,·,·,·,·
CN=c1scc(C)n1/N=C/c1ccc2c(c1)OCO2,-9,35,-273,-131,-209,2,-262
O=C(CNC(=O)c1cccc(OC(F)F)c1)OCC(=O)c1ccccc1,-2,22,35*,-9,-22,15,4
CC(C)N1C(=O)S/C(=C/c2ccc3c(c2)n(C)c(=O)n3C)C1=O,36,-51,47*,-8,8,·,40*
SMILES,H9c2 TAG inh,aSyn 5UTR inh,697 NFkB inh,Jurkat NFkB inh,APP 5UTR inh,Lipid droplet,697 NFkB conf
Cn1nc(-c2ccc(Cl)cc2)c2cc(C(=O)N3CCCC3)sc21,17,-49,56*,9,5,·,43*
CC(=O)N1c2ccccc2NC2=C(C(=O)CC(C)(C)C2)C1c1cccn1C (stereo unspecified),1,12,9,-5,-14,2,·
Nc1ccc(-c2cc3ccccc3oc2=O)cc1,8,106*,61*,-23,·,0,48*
C[C@H](CO)N1C[C@H](C)[C@@H](CN(C)S(=O)(=O)c2ccc(Cl)cc2)Oc2ccc(NS(=O)(=O)c3ccccc3)cc2CC1=O,5,·,-3,-1,·,·,·
CN(Cc1ccccc1)C(=O)c1ccc(Nc2nc(C(N)Cc3ccc(C(F)(F)F)cc3)cs2)nc1 (stereo unspecified),11,·,·,·,·,·,·
COc1cccc(C(C(=O)NC(C)(C)C)N(CCC(C)C)C(=O)CCC(=O)Nc2cc(C)on2)c1OC (stereo unspecified),0,-3,5,-16,-3,-6,·
COc1ccccc1/C=C/C=N/Nc1cccc(C(=O)O)c1,·,-119,-275,-113,·,-5,-39
CC(C)NC(=O)C1(C)CCN1C/C=C/c1ccccc1 (stereo unspecified),-2,·,·,·,·,·,·
COc1ccccc1NC(=O)N1CCc2c([nH]c3ccccc23)C1C(F)(F)F (stereo unspecified),-5,2,35*,13,·,-17,8
CC(=O)c1c(C(C)=O)c(C)n(-c2cccc([N+](=O)[O-])c2)c1C,·,9,36*,24,3,23,12
Cc1nn(Cc2ccccc2Cl)c(C)c1C(=O)Nc1nnc(C2CC2)s1,7,13,i,-54,6,·,i
NC(=S)Nc1ncc(C(F)(F)F)cc1Cl,·,-2,47*,5,-9,4,-5
COc1cc(-c2nc3ccccn3c2NCC2CCCO2)ccc1O (stereo unspecified),·,-23,36*,-4,9,·,2
Cc1cc(C)c2[nH]c(=O)c(CN(CC3CCCO3)C(=S)Nc3ccccc3)cc2c1 (stereo unspecified),·,8,-28,-7,·,10,·
Cc1cc2ccccn2c1C(=O)c1ccc(NN)c([N+](=O)[O-])c1,-15,-5,45*,19,0,3,42*
COc1ccc(/C=C2\SC(=S)N(CCC(=O)Nc3cccc(O)c3)C2=O)cc1,-1,-6,47*,0,·,·,54*
FC(F)(F)c1cc(CCN2CCNC[C@H]2Cc2cccc3ccccc23)cc(C(F)(F)F)c1,18,-7,36*,20,·,·,13
Cc1ccc(/C=C2\SC(=S)N(CCCC(=O)Nc3cccnc3)C2=O)cc1,25,79*,90*,18,·,17,99*
Cc1ccc2nc(NC(=S)NC(=O)c3cccs3)sc2c1,39,-104,-191,-42,-243,·,·
